Results taken from paper PMC6175428 (Journal of Clinical Pharmacology, 2018).
Like-named read-outs stand apart in the source and are kept apart here. Blank lines part the entries; values can stand above or below the compound they belong to.

Tests used:
[1] = format: in vivo, human; details: for CL/F (total apparent clearance): SNAC after 10th dose, geometric mean (CV)
Outline: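 Adults with hepatic function graded by Child-Pugh took one oral tablet daily for 10 days: 5 mg for 5 days, then 10 mg for 5 days. Each tablet held 300 mg SNAC and was taken with 120 mL water after a ≥6 h fast. Plasma was sampled within 24 h after dosing on days 1 and 10 into K3-EDTA and stored at −20°C. LC-MS/MS used in-line solid-phase preparation and internal-standard peak area ratios, with an LLOQ of 5.00 ng/mL.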

[2] = Urine bioanalysis / renal clearance of semaglutide and SNAC; format: in vivo, human; details: for CLR (renal clearance): SNAC after 10th dose, geometric mean (CV)
Outline: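 Urine was collected before dosing on day 1 and in fractions after the day-10 dose (0–4, 4–8, 16–24 and 24–36 h) and stored at −20°C. 1% Triton X-100 was added at 1 part per 9 parts urine. Semaglutide and SNAC were measured by the plasma LC-MS/MS assays, with ranges corrected by a factor of 1.111. Renal clearance was reported as the geometric mean (CV) per hepatic function group.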

plasma protein = assay: Plasma protein binding of SNAC; format: in vitro ADME, human
Outline: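 Plasma protein binding measured ex vivo by rapid equilibrium dialysis on blood drawn 30 minutes after the day-10 dose. Subjects with normal hepatic function or mild, moderate or severe hepatic impairment received the oral semaglutide/SNAC co-formulation for 10 consecutive days. Food and liquid were withheld for 30 minutes post-dose. The read-out is the fraction of unbound SNAC per subject, summarised as a median per group.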

[3] = subcutaneous once-daily liraglutide; cited from earlier work
[4] = mild hepatic impairment (n = 12)
[5] = moderate hepatic impairment (n = 12)
[6] = normal hepatic function (n = 24)
[7] = severe hepatic impairment (n = 8)

- CL/F (total apparent clearance) [1, 4]: 195.6 (24.2) L/h
- CL/F (total apparent clearance) [1, 5]: 105.1 (63.1) L/h
- CL/F (total apparent clearance) [1, 6]: 275.8 (27.9) L/h
- CL/F (total apparent clearance) [1, 7]: 78.5 (36.4) L/h
- Median tmax of SNAC ([1]; across the 4 hepatic function groups): approximately 0.5 hours
- Accumulation of SNAC ([1]; day 1 vs day 10 exposure, any hepatic function group): No accumulation
- CLR (renal clearance) [2, 4]: 0.075 (125.3) L/h
- CLR (renal clearance) [2, 5]: 0.054 (73.98) L/h
- CLR (renal clearance) [2, 6]: 0.076 (109.0) L/h
- CLR (renal clearance) [2, 7]: 0.111 (88.52) L/h
- Median fraction of unbound SNAC (plasma protein; across the hepatic function groups, samples 30 minutes after dosing on day 10): less than 1%
- Plasma protein binding of SNAC (plasma protein; all subjects across hepatic function groups): more than 99%
Compound: O=C([O-])CCCCCCCNC(=O)c1ccccc1O.[Na+] [SNAC, sodium N‐(8‐[2‐hydroxybenzoyl]amino) caprylate]
- Estimated mean CLR of SNAC, range across groups ([2]; range of estimated means with 95%CI across hepatic function groups): 0.052 [95%CI, 0.036–0.076]–0.096 [95%CI, 0.059–0.157] L/h

Compound: liraglutide
- Drug exposure with impaired liver function [3]: not increased

- Semaglutide in urine samples ([2]; subjects with normal hepatic function and all hepatic impairment groups): not detected
Compound: CC[C@H](C)[C@H](NC(=O)[C@H](Cc1ccccc1)NC(=O)[C@H](CCC(=O)O)NC(=O)[C@H](CCCCNC(=O)COCCOCCNC(=O)COCCOCCNC(=O)CC[C@H](NC(=O)CCCCCCCCCCCCCCCCC(=O)O)C(=O)O)NC(=O)[C@H](C)NC(=O)[C@H](C)NC(=O)[C@H](CCC(N)=O)NC(=O)CNC(=O)[C@H](CCC(=O)O)NC(=O)[C@H](CC(C)C)NC(=O)[C@H](Cc1ccc(O)cc1)NC(=O)[C@H](CO)NC(=O)[C@H](CO)NC(=O)[C@@H](NC(=O)[C@H](CC(=O)O)NC(=O)[C@H](CO)NC(=O)[C@@H](NC(=O)[C@H](Cc1ccccc1)NC(=O)[C@@H](NC(=O)CNC(=O)[C@H](CCC(=O)O)NC(=O)C(C)(C)NC(=O)[C@@H](N)Cc1cnc[nH]1)[C@@H](C)O)[C@@H](C)O)C(C)C)C(=O)N[C@@H](C)C(=O)N[C@@H](Cc1c[nH]c2ccccc12)C(=O)N[C@@H](CC(C)C)C(=O)N[C@H](C(=O)N[C@@H](CCCNC(=N)N)C(=O)NCC(=O)N[C@@H](CCCNC(=N)N)C(=O)NCC(=O)O)C(C)C [Semaglutide, reference compound]
